Results as given in PubChem BioAssay.
Active and inactive are the calls of the source.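 The calls were made as follows, unless noted: active = growth inhibition above 25% in both replicates, a cutoff set 3 SD above the mean; inconclusive = above 25% in only one replicate; inactive = the rest.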

Assay: S. cerevisiae growth inhibition in permissive medium (OD615), pilot counter-assay for S. cerevisiae lifespan shortening project, permissive growth control (AID 705)
Details: OD615, 24 h, at 10 µM, active compounds read high
In short: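 Material: engineered DeaD yeast; Compound: one dose 10 µM, DMSO 0.25% final; Detection: absorbance (optical density) at 615 nm; Buffer or medium: permissive raffinose/galactose medium; Timing: 24 h exposure, 30 °C.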

| Structure (SMILES) | growth inhibition |
| --- | --- |
| Cc1cc(C(=O)NCc2ccc3c(c2)OCO3)n(-c2ccccc2)n1 | -8.49% (inactive) |
| Cc1oc(-c2cccs2)nc1CS(=O)CC(=O)NCCc1ccccc1 (stereo not given) | 0.14% (inactive) |
| CCOc1ccc(C(=O)Nn2cnnc2)cc1 | -3.16% (inactive) |
| COc1ccc(C(=O)Nc2c(N)nc(SCC(=O)N3CCCCCC3)[nH]c2=O)cc1OC | -2.35% (inactive) |
| Cc1nnc(NC(=O)CSc2nnc(Cc3cccn3C)n2C)s1 | -3.1% (inactive) |
| O=C(c1ccccn1)N(CC1CCCO1)C1(C(=O)NC2CCCCC2)CCCCC1 (stereo not given) | -4.99% (inactive) |
| O=C(Cc1n[nH]c(=O)c2ccccc12)NCc1ccccn1 | -3.9% (inactive) |
| Cn1c(C(=O)N2CCCCCC2)cc2c(=O)n(C)c3ccccc3c21 | -8.92% (inactive) |
| COC(=O)c1ccccc1NC(=O)CSc1nc(N)cc(N)n1 | -11.6% (inactive) |
| COc1ccc(C2(CNC(C)=O)CCOCC2)cc1OC | -14.1% (inactive) |
| CCc1ccc(-c2nc(C(N)=O)c3[nH]c(=O)n(-c4ccccc4OC)c3n2)cc1 | -5.67% (inactive) |
| Cc1ccccc1-c1nc(CN2CCC(C(=O)O)CC2)c(C)o1 | 1.1% (inactive) |
| Cc1ccc(C)c(NC(=O)CS(=O)(=O)c2c[nH]c3ccccc23)c1 | -9.01% (inactive) |
| COc1ccc(N2CSC3=C(C#N)C(c4ccc(OC)c(OC)c4)CC(=O)N3C2)c(OC)c1 (stereo not given) | 18.8% (inactive) |
| O=C1CCc2cc(S(=O)(=O)NC(Cc3ccccc3)C(=O)NCC3CCCO3)ccc2N1 (stereo not given) | -8.29% (inactive) |
| COC(=O)c1c(C)nc(C)c2c(=O)oc3ccccc3c12 | 3.52% (inactive) |
| CSc1nnc2c(n1)OC(c1ccc(C(=O)O)cc1)N(C(C)=O)c1ccccc1-2 (stereo not given) | -1% (inactive) |
| CC(C)CNC1=CC(=O)CC(c2ccco2)C1 (stereo not given) | -13% (inactive) |
| CCOC(=O)c1ccc2nc(NC(=O)C(C)C)sc2c1 | -10.9% (inactive) |
| CCCOC(=O)C1=C(C)NC2=C(C(=O)CC(C)(C)C2)C1c1ccc(N(C)C)cc1 (stereo not given) | -2.65% (inactive) |

| Structure (SMILES) | growth inhibition |
| --- | --- |
| CCOC(=O)N1CCN(C(=O)Cn2ncc3ccccc32)CC1 | -14.3% (inactive) |
| O=C(NC(Nc1ncccn1)C(=O)c1ccccc1)c1ccccc1 (stereo not given) | 5.63% (inactive) |
| CCCCn1c(CCNC(=O)CC)nc2ccccc21 | -8.93% (inactive) |
| CCOC(=O)N1CCN(C(=O)CCSc2ccccc2)CC1 | 2.04% (inactive) |
| O=C(Nc1nc2c(Cl)ccc(Cl)c2s1)c1ccco1 | -22% (inactive) |
| O=C(CSCC(=O)N1CCOCC1)Nc1ccccc1 | -11.4% (inactive) |
| CCOC(=O)CSc1nnc(Cn2c(=O)sc3ccccc32)n1-c1ccccc1C | -8.34% (inactive) |
| CC1(C)CC(=O)c2sc(NC(=O)CN3C(=O)CCC3=O)nc2C1 | -6.85% (inactive) |
| Cc1cc(NC(=O)NC2(C(F)(F)F)Oc3ccc(Cl)cc3O2)no1 (stereo not given) | -3.33% (inactive) |
| CN1CCN(CCCNC(=O)c2ccc3c(c2)N(Cc2ccccc2)CCS3)CC1 | -2.21% (inactive) |
| O=C(NC(O)C(=O)c1ccccc1)c1cccs1 (stereo not given) | 5.04% (inactive) |
| Cc1ccc(-c2nc(CS(=O)(=O)CC(=O)N3CCc4ccccc4C3)c(C)o2)cc1 | -3.42% (inactive) |
| COc1ccccc1N1CSC2=C(C#N)C(c3ccc(SC)cc3)CC(=O)N2C1 (stereo not given) | -1.16% (inactive) |
| COc1ccc(Cl)cc1C(=O)N(Cc1nc(-c2cccc(C)c2)no1)C(C)C | -18.4% (inactive) |
| CCOc1cccc(C(=O)Nc2cccc(-c3nnc(-c4ccccc4)o3)c2)c1 | -8.09% (inactive) |
| CC1C(c2ccccc2)=[N+]([O-])C2(CCCC2)N1O (stereo not given) | -2.46% (inactive) |
| CC(=O)c1cccc(NC(=O)C2CCCC2)c1 | -9.02% (inactive) |
| O=C(NCCN1CCCCC1)c1ccc2c(c1)OCCO2 | -9.66% (inactive) |
| O=C(NCc1ccco1)C1CCN(S(=O)(=O)c2cccc3cccnc23)CC1 | 5.31% (inactive) |
| CCSC1=C(C#N)C(c2ccccc2C)CC(=O)N1 (stereo not given) | -9.12% (inactive) |

Assay: S. cerevisiae growth inhibition in restrictive medium, OD615, pilot screen, restrictive growth control, yeast lifespan reduction project (AID 706;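 active = growth inhibition above a set limit, 3 SD over mean compound inhibition, in both replicates, cut at about 43% in these data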;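 also: modified DeaD lifespan yeast strain shifted to restrictive glucose medium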)
Details: OD615, 48 h, at 10 µM, active compounds read high
In short: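 Buffer or medium: restrictive glucose medium (CSMM-D); test system: modified S. cerevisiae; doses: single dose of 10 µM compound final, 0.25% DMSO; schedule: 48 h compound exposure at 30 °C; detection: absorbance (optical density) measured at 615 nm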

| Structure (SMILES) | growth inhibition |
| --- | --- |
| Cc1cc(C(=O)NCc2ccc3c(c2)OCO3)n(-c2ccccc2)n1 | -5.84% (inactive) |
| Cc1oc(-c2cccs2)nc1CS(=O)CC(=O)NCCc1ccccc1 (stereo not given) | 34.7% (inactive) |
| CCOc1ccc(C(=O)Nn2cnnc2)cc1 | -5.59% (inactive) |
| COc1ccc(C(=O)Nc2c(N)nc(SCC(=O)N3CCCCCC3)[nH]c2=O)cc1OC | -3.33% (inactive) |
| Cc1nnc(NC(=O)CSc2nnc(Cc3cccn3C)n2C)s1 | 24.4% (inactive) |
| O=C(c1ccccn1)N(CC1CCCO1)C1(C(=O)NC2CCCCC2)CCCCC1 (stereo not given) | -10.3% (inactive) |
| O=C(Cc1n[nH]c(=O)c2ccccc12)NCc1ccccn1 | -19.5% (inactive) |
| Cn1c(C(=O)N2CCCCCC2)cc2c(=O)n(C)c3ccccc3c21 | -2.14% (inactive) |
| COC(=O)c1ccccc1NC(=O)CSc1nc(N)cc(N)n1 | 5.95% (inactive) |
| COc1ccc(C2(CNC(C)=O)CCOCC2)cc1OC | -2.29% (inactive) |
| CCc1ccc(-c2nc(C(N)=O)c3[nH]c(=O)n(-c4ccccc4OC)c3n2)cc1 | -2.13% (inactive) |
| Cc1ccccc1-c1nc(CN2CCC(C(=O)O)CC2)c(C)o1 | -0.365% (inactive) |
| Cc1ccc(C)c(NC(=O)CS(=O)(=O)c2c[nH]c3ccccc23)c1 | -31.9% (inactive) |
| COc1ccc(N2CSC3=C(C#N)C(c4ccc(OC)c(OC)c4)CC(=O)N3C2)c(OC)c1 (stereo not given) | 22.1% (inactive) |
| O=C1CCc2cc(S(=O)(=O)NC(Cc3ccccc3)C(=O)NCC3CCCO3)ccc2N1 (stereo not given) | -8.79% (inactive) |
| COC(=O)c1c(C)nc(C)c2c(=O)oc3ccccc3c12 | 15.3% (inactive) |
| CSc1nnc2c(n1)OC(c1ccc(C(=O)O)cc1)N(C(C)=O)c1ccccc1-2 (stereo not given) | 13.2% (inactive) |
| CC(C)CNC1=CC(=O)CC(c2ccco2)C1 (stereo not given) | -15.9% (inactive) |
| CCOC(=O)c1ccc2nc(NC(=O)C(C)C)sc2c1 | -10.6% (inactive) |
| CCCOC(=O)C1=C(C)NC2=C(C(=O)CC(C)(C)C2)C1c1ccc(N(C)C)cc1 (stereo not given) | 0.07% (inactive) |

| Structure (SMILES) | growth inhibition |
| --- | --- |
| CCOC(=O)N1CCN(C(=O)Cn2ncc3ccccc32)CC1 | -4.71% (inactive) |
| O=C(NC(Nc1ncccn1)C(=O)c1ccccc1)c1ccccc1 (stereo not given) | -0.54% (inactive) |
| CCCCn1c(CCNC(=O)CC)nc2ccccc21 | -5.17% (inactive) |
| CCOC(=O)N1CCN(C(=O)CCSc2ccccc2)CC1 | 2.15% (inactive) |
| O=C(Nc1nc2c(Cl)ccc(Cl)c2s1)c1ccco1 | -3.32% (inactive) |
| O=C(CSCC(=O)N1CCOCC1)Nc1ccccc1 | -8.24% (inactive) |
| CCOC(=O)CSc1nnc(Cn2c(=O)sc3ccccc32)n1-c1ccccc1C | -6.71% (inactive) |
| CC1(C)CC(=O)c2sc(NC(=O)CN3C(=O)CCC3=O)nc2C1 | 0.48% (inactive) |
| Cc1cc(NC(=O)NC2(C(F)(F)F)Oc3ccc(Cl)cc3O2)no1 (stereo not given) | -23% (inactive) |
| CN1CCN(CCCNC(=O)c2ccc3c(c2)N(Cc2ccccc2)CCS3)CC1 | -12.1% (inactive) |
| O=C(NC(O)C(=O)c1ccccc1)c1cccs1 (stereo not given) | -5.63% (inactive) |
| Cc1ccc(-c2nc(CS(=O)(=O)CC(=O)N3CCc4ccccc4C3)c(C)o2)cc1 | -1.55% (inactive) |
| COc1ccccc1N1CSC2=C(C#N)C(c3ccc(SC)cc3)CC(=O)N2C1 (stereo not given) | 15.8% (inactive) |
| COc1ccc(Cl)cc1C(=O)N(Cc1nc(-c2cccc(C)c2)no1)C(C)C | -10.7% (inactive) |
| CCOc1cccc(C(=O)Nc2cccc(-c3nnc(-c4ccccc4)o3)c2)c1 | 6.69% (inactive) |
| CC1C(c2ccccc2)=[N+]([O-])C2(CCCC2)N1O (stereo not given) | -6.78% (inactive) |
| CC(=O)c1cccc(NC(=O)C2CCCC2)c1 | -23.5% (inactive) |
| O=C(NCCN1CCCCC1)c1ccc2c(c1)OCCO2 | -10.3% (inactive) |
| O=C(NCc1ccco1)C1CCN(S(=O)(=O)c2cccc3cccnc23)CC1 | 5.93% (inactive) |
| CCSC1=C(C#N)C(c2ccccc2C)CC(=O)N1 (stereo not given) | -23.4% (inactive) |
